This note sets out measurements from ChEMBL document CHEMBL4043093, “2-Oxo-3, 4-dihydropyrimido[4, 5-d]pyrimidinyl derivatives as new irreversible pan fibroblast growth factor receptor (FGFR) inhibitors” (Eur J Med Chem, 2017).

Assay [1] addresses Ephrin type-A receptor 2 (Homo sapiens) (UniProt P29317). Description: Inhibition of wild-type human partial length EPHA2 (T593 to V891 residues) expressed in Escherichia coli BL21 assessed as residual activity at 1000 nM after 30 mins by Kinomescan method relative to control.
Assay [2] addresses Ribosomal protein S6 kinase alpha-2 (Homo sapiens) (UniProt Q15349). Description: Inhibition of wild-type human partial length N-terminal RSK2 kinase domain 1 (M1 to D394 residues) expressed in HEK293 cells assessed as residual activity at 1000 nM after 30 mins by Kinomescan method relative to control. The class given is cell-based.
In assay [3] the target is BDNF/NT-3 growth factors receptor (Homo sapiens) (UniProt Q16620). Description: Inhibition of wild-type human partial length TRKB (Q547 to G838 residues) expressed in HEK293 cells assessed as residual activity at 1000 nM after 30 mins by Kinomescan method relative to control. The format is cell-based.
Assay [4] concerns the target Mitogen-activated protein kinase 15 (Homo sapiens) (UniProt Q8TD08). Description: Inhibition of wild-type human partial length ERK8 (M1 to P437 residues) expressed in Escherichia coli BL21 assessed as residual activity at 1000 nM after 30 mins by Kinomescan method relative to control.
Assay [5] has as its target Serine/threonine-protein kinase RIO1 (Homo sapiens) (UniProt Q9BRS2). The experiment in a line: Inhibition of wild-type human full length RIOK1 (M1 to K568 residues) expressed in Escherichia coli BL21 assessed as residual activity at 1000 nM after 30 mins by Kinomescan method relative to control.
Assay [6] has as its target Serine/threonine-protein kinase Nek9 (Homo sapiens) (UniProt Q8TD19). Description: Inhibition of wild-type human partial length NEK9 (P32 to R328 residues) expressed in Escherichia coli BL21 assessed as residual activity at 1000 nM after 30 mins by Kinomescan method relative to control.
Assay [7] has as its target Serine/threonine-protein kinase MAK (Homo sapiens) (UniProt P20794). The experiment in a line: Inhibition of wild-type human partial length MAK (M1 to P314 residues) expressed in Escherichia coli BL21 assessed as residual activity at 1000 nM after 30 mins by Kinomescan method relative to control.
The target in assay [8] is Mitogen-activated protein kinase 10 (Homo sapiens) (UniProt P53779). Description: Inhibition of wild-type human partial length JNK3 (V28 to Q422 residues) expressed in HEK293 cells assessed as residual activity at 1000 nM after 30 mins by Kinomescan method relative to control. The class given is cell-based.
For assay [9], the target named is Protein kinase C iota type (Homo sapiens) (UniProt P41743). Description: Inhibition of wild-type human partial length PRKCI (H215 to V587 residues) expressed in HEK293 cells assessed as residual activity at 1000 nM after 30 mins by Kinomescan method relative to control. The format is cell-based.
Assay [10] concerns Phosphatidylinositol 4,5-bisphosphate 3-kinase catalytic subunit alpha isoform (Homo sapiens), P42336 [E545K]. Description: Inhibition of human partial length PIK3CA E545K mutant (R108 to N1068 residues) expressed in HEK293 cells assessed as residual activity at 1000 nM after 30 mins by Kinomescan method relative to control. The format is cell-based. The method in brief:
(§1)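 KINOMEscan binding panel of 456 kinases, with the test compound at a single concentration of 1 µM. Read-out is Percent Control.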

Assay [11] relates to Mast/stem cell growth factor receptor Kit (Homo sapiens), P10721 [V559D]. The experiment in a line: Inhibition of human partial length KIT V559D mutant (Y545 to D952 residues) expressed in Escherichia coli BL21 assessed as residual activity at 1000 nM after 30 mins by Kinomescan method relative to control. The method in brief:
as §1

Assay [12] addresses Tyrosine-protein kinase FRK (Homo sapiens) (UniProt P42685). Description: Inhibition of wild-type human partial length FRK (A215 to F503 residues) expressed in Escherichia coli BL21 assessed as residual activity at 1000 nM after 30 mins by Kinomescan method relative to control.
Assay [13] concerns the target Cyclin-dependent kinase 7 (Homo sapiens) (UniProt P50613). Description: Inhibition of wild-type human full length CDK7 (M1 to L344 residues) expressed in HEK293 cells assessed as residual activity at 1000 nM after 30 mins by Kinomescan method relative to control. The class given is cell-based. The method in brief: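 Single-point screen at a fixed 1 µM, run within a 456-kinase DiscoveRx KINOMEscan panel. Each kinase's read-out is Percent Control, i.e. signal relative to a control without compound. Hits were scored by a Percent Control < 35 cut-off, and an S(35) selectivity score was calculated across the non-mutant kinases.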

Assay [14] concerns the target Receptor-interacting serine/threonine-protein kinase 1 (Homo sapiens) (UniProt Q13546). The experiment in a line: Inhibition of wild-type human partial length RIPK1 (M1 to K305 residues) expressed in Escherichia coli BL21 assessed as residual activity at 1000 nM after 30 mins by Kinomescan method relative to control.
Assay [15] deals with Calcium/calmodulin-dependent protein kinase type II subunit gamma (Homo sapiens) (UniProt Q13555). Description: Inhibition of wild-type human partial length CAMK2G (R9 to A303 residues) expressed in Escherichia coli BL21 assessed as residual activity at 1000 nM after 30 mins by Kinomescan method relative to control.
Assay [16] addresses Serine/threonine-protein kinase Nek6 (Homo sapiens) (UniProt Q9HC98). The experiment in a line: Inhibition of wild-type human full length NEK6 (M8 to T313 residues) expressed in Escherichia coli BL21 assessed as residual activity at 1000 nM after 30 mins by Kinomescan method relative to control. The gist of the method: (§2)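 Single-concentration screen at 1 µM across a 456-kinase KINOMEscan panel. The read-out is Percent Control for each kinase.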

Assay [17] addresses Ankyrin repeat and protein kinase domain-containing protein 1 (Homo sapiens) (UniProt Q8NFD2). Description: Inhibition of wild-type human partial length ANKK1 (M1 to A305 residues) expressed in HEK293 cells assessed as residual activity at 1000 nM after 30 mins by Kinomescan method relative to control. The class given is cell-based.
Assay [18] relates to Epidermal growth factor receptor (Homo sapiens), P00533 [T790M]. The experiment in a line: Inhibition of human partial length EGFR T790M mutant (R669 to G1022 residues) expressed in HEK293 cells assessed as residual activity at 1000 nM after 30 mins by Kinomescan method relative to control. The class given is cell-based. The gist of the method:
as §1

In assay [19] the target is Serine/threonine-protein kinase 24 (Homo sapiens) (UniProt Q9Y6E0). The experiment in a line: Inhibition of wild-type human partial length MST3 (A30 to S311 residues) expressed in Escherichia coli BL21 assessed as residual activity at 1000 nM after 30 mins by Kinomescan method relative to control.
Assay [20] deals with Mitogen-activated protein kinase 9 (Homo sapiens) (UniProt P45984). The experiment in a line: Inhibition of wild-type human full length JNK2 (M1 to Q382 residues) expressed in HEK293 cells assessed as residual activity at 1000 nM after 30 mins by Kinomescan method relative to control. The class given is cell-based. The method in brief:
as §2

Assay [21] concerns the target Calcium/calmodulin-dependent protein kinase type 1B (Homo sapiens) (UniProt Q6P2M8). Description: Inhibition of wild-type human partial length CAMK1B (W9 to A311 residues) expressed in HEK293 cells assessed as residual activity at 1000 nM after 30 mins by Kinomescan method relative to control. The class given is cell-based.

Sequence of Ribosomal protein S6 kinase alpha-2 (Homo sapiens) (Q15349 whole entry, the tested form may be a part): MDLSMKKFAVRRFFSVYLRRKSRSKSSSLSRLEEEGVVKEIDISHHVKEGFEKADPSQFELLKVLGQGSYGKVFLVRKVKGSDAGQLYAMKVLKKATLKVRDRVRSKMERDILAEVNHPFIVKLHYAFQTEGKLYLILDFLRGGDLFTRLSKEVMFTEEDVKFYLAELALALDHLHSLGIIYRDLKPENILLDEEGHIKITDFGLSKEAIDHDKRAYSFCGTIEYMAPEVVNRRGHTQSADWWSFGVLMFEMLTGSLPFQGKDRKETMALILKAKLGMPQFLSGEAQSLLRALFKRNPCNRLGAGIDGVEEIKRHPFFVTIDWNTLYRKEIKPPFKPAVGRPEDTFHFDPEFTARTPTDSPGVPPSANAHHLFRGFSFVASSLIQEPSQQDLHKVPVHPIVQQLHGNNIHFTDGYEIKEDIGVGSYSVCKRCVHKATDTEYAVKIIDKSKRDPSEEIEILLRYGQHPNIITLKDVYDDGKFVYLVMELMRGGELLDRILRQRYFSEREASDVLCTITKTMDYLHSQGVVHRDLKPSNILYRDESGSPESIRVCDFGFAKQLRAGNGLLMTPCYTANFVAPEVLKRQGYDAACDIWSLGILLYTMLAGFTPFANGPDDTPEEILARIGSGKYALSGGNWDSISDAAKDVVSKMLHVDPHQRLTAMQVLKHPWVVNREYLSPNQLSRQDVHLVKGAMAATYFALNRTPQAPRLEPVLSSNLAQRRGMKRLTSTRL
Sequence of Calcium/calmodulin-dependent protein kinase type II subunit gamma (Homo sapiens) (Q13555 whole entry, the tested form may be a part): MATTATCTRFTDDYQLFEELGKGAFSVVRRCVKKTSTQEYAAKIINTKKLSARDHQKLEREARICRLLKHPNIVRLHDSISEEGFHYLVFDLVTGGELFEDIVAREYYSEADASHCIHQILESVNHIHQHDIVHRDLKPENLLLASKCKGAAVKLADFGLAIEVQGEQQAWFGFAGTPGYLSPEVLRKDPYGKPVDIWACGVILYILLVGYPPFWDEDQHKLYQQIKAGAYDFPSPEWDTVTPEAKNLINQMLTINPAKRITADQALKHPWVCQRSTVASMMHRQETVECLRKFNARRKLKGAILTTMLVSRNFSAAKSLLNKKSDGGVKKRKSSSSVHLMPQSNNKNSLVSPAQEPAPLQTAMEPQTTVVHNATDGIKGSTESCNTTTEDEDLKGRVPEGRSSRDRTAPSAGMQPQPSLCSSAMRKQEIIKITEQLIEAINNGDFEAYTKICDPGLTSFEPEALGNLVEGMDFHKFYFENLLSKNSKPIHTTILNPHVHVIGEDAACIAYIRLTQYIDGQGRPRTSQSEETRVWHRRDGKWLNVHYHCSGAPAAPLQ
Sequence of Receptor-interacting serine/threonine-protein kinase 1 (Homo sapiens) (Q13546 whole entry, the tested form may be a part): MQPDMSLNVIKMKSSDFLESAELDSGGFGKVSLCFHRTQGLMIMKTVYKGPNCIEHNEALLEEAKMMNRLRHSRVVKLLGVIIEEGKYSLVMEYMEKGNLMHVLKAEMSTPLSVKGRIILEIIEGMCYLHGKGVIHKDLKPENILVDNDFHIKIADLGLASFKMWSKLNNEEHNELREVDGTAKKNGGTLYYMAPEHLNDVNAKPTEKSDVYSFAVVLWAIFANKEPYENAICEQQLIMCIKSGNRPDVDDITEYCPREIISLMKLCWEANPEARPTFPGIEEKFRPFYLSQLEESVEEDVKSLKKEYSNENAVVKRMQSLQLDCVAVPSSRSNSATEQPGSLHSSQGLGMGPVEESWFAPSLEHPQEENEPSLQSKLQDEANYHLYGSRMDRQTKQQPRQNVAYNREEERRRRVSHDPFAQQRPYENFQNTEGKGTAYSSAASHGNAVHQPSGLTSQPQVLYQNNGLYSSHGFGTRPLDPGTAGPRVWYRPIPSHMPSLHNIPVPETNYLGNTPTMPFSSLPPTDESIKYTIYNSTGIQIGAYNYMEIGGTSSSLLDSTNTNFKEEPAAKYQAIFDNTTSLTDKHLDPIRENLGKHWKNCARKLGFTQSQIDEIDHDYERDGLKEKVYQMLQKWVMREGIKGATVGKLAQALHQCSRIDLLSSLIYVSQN
Sequence of Serine/threonine-protein kinase 24 (Homo sapiens) (Q9Y6E0 whole entry, looked up, the tested form may be a part): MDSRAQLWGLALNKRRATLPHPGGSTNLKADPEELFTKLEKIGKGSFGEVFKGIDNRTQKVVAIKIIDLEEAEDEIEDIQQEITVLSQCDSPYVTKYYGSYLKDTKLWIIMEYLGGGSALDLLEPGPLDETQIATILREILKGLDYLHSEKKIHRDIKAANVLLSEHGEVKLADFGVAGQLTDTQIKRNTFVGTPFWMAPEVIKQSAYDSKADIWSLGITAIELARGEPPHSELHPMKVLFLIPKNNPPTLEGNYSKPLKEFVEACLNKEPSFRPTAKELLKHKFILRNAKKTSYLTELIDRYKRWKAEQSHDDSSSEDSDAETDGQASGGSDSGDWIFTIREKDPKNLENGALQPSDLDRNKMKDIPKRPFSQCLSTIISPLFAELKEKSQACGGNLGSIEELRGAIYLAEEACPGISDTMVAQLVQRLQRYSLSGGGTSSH
Sequence of Serine/threonine-protein kinase Nek9 (Homo sapiens) (Q8TD19 whole entry, the tested form may be a part): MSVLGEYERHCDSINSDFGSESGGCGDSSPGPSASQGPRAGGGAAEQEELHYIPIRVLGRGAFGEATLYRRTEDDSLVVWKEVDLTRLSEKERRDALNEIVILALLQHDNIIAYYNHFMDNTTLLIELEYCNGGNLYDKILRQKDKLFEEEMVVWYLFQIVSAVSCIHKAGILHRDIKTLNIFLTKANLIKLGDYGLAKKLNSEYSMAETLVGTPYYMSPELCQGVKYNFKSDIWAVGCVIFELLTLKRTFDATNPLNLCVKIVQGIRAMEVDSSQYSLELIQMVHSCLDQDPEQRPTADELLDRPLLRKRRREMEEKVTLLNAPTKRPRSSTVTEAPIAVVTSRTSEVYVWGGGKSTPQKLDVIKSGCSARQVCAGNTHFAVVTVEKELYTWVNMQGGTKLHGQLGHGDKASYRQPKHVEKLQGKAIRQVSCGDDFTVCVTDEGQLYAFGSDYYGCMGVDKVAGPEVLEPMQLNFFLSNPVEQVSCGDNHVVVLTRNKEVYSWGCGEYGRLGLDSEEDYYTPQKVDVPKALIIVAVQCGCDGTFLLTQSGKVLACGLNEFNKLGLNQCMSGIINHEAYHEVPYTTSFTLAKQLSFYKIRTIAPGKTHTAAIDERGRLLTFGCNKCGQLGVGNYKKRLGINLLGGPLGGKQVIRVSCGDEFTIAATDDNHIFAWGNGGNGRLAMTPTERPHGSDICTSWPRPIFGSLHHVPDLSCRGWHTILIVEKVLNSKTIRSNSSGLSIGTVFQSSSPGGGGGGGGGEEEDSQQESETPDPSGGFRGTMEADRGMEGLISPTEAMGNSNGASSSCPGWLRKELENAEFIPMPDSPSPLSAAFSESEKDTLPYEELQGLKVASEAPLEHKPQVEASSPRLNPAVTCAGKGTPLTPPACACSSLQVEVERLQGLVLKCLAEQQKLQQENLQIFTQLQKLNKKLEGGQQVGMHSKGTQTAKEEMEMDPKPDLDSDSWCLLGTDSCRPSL
Sequence of Mast/stem cell growth factor receptor Kit (Homo sapiens), P10721 [V559D] (P10721 whole entry V559D, the tested form may be a part): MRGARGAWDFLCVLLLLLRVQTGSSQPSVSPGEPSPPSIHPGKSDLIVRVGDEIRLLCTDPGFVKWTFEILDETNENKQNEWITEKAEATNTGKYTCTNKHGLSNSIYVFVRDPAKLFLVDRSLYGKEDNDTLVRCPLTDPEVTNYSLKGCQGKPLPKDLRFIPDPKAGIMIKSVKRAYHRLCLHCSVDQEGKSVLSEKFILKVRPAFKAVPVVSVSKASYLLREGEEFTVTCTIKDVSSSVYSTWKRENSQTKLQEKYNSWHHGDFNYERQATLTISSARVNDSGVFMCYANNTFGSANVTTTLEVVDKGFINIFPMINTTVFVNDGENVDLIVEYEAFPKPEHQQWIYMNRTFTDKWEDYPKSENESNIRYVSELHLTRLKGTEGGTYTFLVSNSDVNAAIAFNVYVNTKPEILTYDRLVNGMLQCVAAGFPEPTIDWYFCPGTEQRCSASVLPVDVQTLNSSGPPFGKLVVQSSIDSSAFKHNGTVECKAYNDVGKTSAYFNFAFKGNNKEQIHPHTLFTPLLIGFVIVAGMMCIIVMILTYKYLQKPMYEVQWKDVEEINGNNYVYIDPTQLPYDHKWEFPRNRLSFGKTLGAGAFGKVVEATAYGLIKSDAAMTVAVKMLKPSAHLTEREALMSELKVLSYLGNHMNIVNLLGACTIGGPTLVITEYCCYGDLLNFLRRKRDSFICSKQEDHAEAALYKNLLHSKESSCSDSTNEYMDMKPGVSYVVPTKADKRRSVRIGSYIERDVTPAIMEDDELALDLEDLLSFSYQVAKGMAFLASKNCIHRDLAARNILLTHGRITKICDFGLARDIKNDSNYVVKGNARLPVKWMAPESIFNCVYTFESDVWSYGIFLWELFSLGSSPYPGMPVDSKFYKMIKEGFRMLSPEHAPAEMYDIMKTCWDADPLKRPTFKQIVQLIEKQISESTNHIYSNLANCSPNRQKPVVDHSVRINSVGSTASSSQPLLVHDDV
Sequence of Mitogen-activated protein kinase 9 (Homo sapiens) (P45984 whole entry, looked up, the tested form may be a part): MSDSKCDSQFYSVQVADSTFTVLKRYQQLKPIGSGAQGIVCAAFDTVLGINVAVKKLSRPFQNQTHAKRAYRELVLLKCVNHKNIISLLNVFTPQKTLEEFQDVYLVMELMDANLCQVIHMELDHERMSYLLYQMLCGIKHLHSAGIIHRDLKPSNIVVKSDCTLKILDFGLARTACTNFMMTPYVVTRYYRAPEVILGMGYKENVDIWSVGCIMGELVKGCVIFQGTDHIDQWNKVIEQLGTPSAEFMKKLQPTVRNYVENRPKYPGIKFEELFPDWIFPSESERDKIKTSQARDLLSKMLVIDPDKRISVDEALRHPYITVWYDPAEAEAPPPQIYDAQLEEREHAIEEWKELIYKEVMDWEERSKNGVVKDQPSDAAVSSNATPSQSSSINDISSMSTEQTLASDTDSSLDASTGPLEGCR

For `COc1cc(OC)c(Cl)c(N2Cc3cnc(Nc4ccc(F)cc4)nc3N(C3CCN(C(=O)/C=C/CN(C)C)CC3)C2=O)c1Cl`, the Activity was found to be 100% in assay [1]; 89% in assay [2]; 54% in [3]; 100% in assay [4]; 99% in [5]; 100% in assay [6]. Further, the Activity in assay [7] was 100%; in assay [8], 100%; in assay [9], 100%; in [10], 99%; in assay [11], 11%; in assay [12], 59%. Also, the Activity is 100% in assay [13]; 100% in assay [14]; 100% in [15]; 100% in assay [16]; 96% in assay [17]; 94% in [18]. Moreover, the Activity in assay [19] is 68%; in assay [20], 92%; in assay [21], 100%.
